# Assays:
# [1] = target: T1, 5-hydroxytryptamine receptor 6 (Homo sapiens, UniProt P50406); experiment: Antagonist activity at recombinant human 5-HT6 receptor expressed in HEK293 cells assessed as 5-HT-induced intracellular cAMP production after 30 mins; assay type: functional, cell-based
# Procedure, shortened: (§1)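 Human 5-HT6R in HEK cells under a tetracycline-inducible T-REx promoter, induced with 1 µg/mL tetracycline the day before. Cells in HBSS/5 mM HEPES pH 7.4, 0.05% BSA and IBMX, about 4000 per well. IC50 from 4-parameter fit, in duplicate. Ki by Cheng-Prusoff using 5-HT EC50 measured alongside.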
# [2] = target: T1, 5-hydroxytryptamine receptor 6; experiment: Partial agonist activity at recombinant human 5-HT6 receptor expressed in HEK293 cells assessed as induction of intracellular cAMP production after 30 mins; assay type: functional, cell-based
# [3] = target: T1, 5-hydroxytryptamine receptor 6; experiment: Antagonist activity at 5-HT6 receptor (unknown origin); procedure, shortened: as §1
# [4] = target: T1, 5-hydroxytryptamine receptor 6; experiment: Displacement of [3H]-lysergic acid diethylamide from human 5-HT6 receptor expressed in HEK293 cell membranes after 3.5 hrs
# T1 sequence (P50406 whole entry): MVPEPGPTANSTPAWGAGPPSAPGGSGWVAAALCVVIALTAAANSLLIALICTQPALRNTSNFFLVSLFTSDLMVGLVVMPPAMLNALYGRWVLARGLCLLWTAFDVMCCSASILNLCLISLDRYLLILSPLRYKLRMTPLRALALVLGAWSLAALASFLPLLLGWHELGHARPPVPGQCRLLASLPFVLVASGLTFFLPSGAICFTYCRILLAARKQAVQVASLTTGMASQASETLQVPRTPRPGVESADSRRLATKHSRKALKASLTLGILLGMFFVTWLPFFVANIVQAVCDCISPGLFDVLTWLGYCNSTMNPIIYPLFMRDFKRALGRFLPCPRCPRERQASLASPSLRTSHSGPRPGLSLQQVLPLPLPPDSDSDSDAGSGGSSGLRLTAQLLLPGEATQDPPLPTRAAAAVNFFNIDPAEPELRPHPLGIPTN
Compound,Ki [1] [nM],other results
O=S(=O)(c1ccccc1)c1ccccc1 [(PHENYLSULFONYL)BENZENE],1600,–
CN(C)c1cc(N2CCNCC2)ccc1S(=O)(=O)c1ccccc1,30.1,Activity [2]: 17%
CNc1ccccc1S(=O)(=O)c1ccccc1,24.3,–
CNc1cc(-c2cccnc2)ccc1S(=O)(=O)c1ccccc1,48.3,–
COc1ccccc1S(=O)(=O)c1ccccc1,866,–
CCNc1cc(N2CCNCC2)ccc1S(=O)(=O)c1ccccc1,–,IC50 [3]: 2.7 nM
O=S(=O)(c1ccccc1)c1ccc(N2CCNCC2)cc1,10.8,–
CNc1cc(-c2ccccc2)ccc1S(=O)(=O)c1ccccc1,153,–
Nc1ccccc1S(=O)(=O)c1ccccc1,491,–
Cc1cc(N2CCNCC2)c2c(c1)N(S(=O)(=O)c1ccccc1Cl)CCO2,–,Ki [4]: 0.2 nM

# Now from value to compound, other results behind:
Ki [1] [nM],Compound,other results
183,Nc1ccc(S(=O)(=O)c2ccc(N)cc2)cc1 [DAPSONE],–
2040,CN(C)c1ccccc1S(=O)(=O)c1ccccc1,–
564,Nc1ccc(S(=O)(=O)c2ccc(N)c(N)c2)cc1,–
1.65,Nc1cc(N2CCNCC2)ccc1S(=O)(=O)c1ccccc1,–
8.3,CC(=O)Nc1cc(N2CCNCC2)ccc1S(=O)(=O)c1ccccc1,–
